Results on 15 molecules are retold here after ChEMBL document CHEMBL1146290, “Core exploration in optimization of chemokine receptor CCR4 antagonists” (Bioorg Med Chem Lett, 2007).

Molecules are shown by their SMILES. The source made the active and inactive calls. No cut-off for these calls is given here. Where only a bound is given, the exact number is not on record here.

Data set [1] deals with T1, C-C chemokine receptor type 4 (Mus musculus) (UniProt P51680).
T1 sequence (whole entry): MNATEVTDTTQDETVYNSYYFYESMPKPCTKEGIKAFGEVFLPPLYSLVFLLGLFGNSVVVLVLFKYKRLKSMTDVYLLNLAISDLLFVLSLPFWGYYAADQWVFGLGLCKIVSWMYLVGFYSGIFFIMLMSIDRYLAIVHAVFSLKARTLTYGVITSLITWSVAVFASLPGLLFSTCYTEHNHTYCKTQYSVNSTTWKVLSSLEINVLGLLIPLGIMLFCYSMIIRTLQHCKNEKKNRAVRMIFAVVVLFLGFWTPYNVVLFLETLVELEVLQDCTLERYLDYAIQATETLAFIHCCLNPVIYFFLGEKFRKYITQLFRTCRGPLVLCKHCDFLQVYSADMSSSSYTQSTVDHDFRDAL
As to the kind of experiment: Inhibition of ovalbumin-induced eosinophil infiltration in sc dosed BALB/c mouse allergic inflammation model.

The target in data set [2] is T1, C-C chemokine receptor type 4 (Mus musculus). In words: Inhibition of ovalbumin-induced eosinophil infiltration in BALB/c mouse allergic inflammation model at 30 mg/kg, sc.
Data set [3] is described as follows: Metabolic stability in human microsomes. It is filed as ADME, Microsome.
In data set [4] the target is T2, C-C chemokine receptor type 4 (Homo sapiens, UniProt P51679).
T2 sequence (P51679 whole entry): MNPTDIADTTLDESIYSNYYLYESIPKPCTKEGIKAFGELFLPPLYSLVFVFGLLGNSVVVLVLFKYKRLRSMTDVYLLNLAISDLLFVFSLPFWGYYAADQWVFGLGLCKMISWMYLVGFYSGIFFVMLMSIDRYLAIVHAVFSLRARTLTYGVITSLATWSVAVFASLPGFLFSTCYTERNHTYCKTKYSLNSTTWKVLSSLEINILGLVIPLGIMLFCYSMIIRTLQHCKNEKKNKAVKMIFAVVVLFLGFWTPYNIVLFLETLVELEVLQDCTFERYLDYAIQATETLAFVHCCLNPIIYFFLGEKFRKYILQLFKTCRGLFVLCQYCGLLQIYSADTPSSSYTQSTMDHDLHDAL
As to the kind of experiment: Displacement of [125I]MDC from human CCR4 expressed in HEK293 cells. It is filed as cell-based.

Data set [5] concerns the target T1, C-C chemokine receptor type 4 (Mus musculus). In words: Inhibition of ovalbumin-induced eosinophil infiltration in BALB/c mouse allergic inflammation model at 5 mg/kg, po. It is filed as functional, organism-based. Details: dose 5 mg/kg. The method in brief:
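Mice previously immunized with ovalbumin; dexamethasone given orally at 5 mg/kg as reference control. Total leukocytes, total eosinophils and percent eosinophils counted in bronchoalveolar lavage fluid. Seven to eight mice per group; means ± SEM; significance versus vehicle group by ANOVA with Dunnett's test (p < 0.05).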

The nature of data set [6]: Carcinogenicity in SOS chromotest. It is filed as ADME.
The target in data set [7] is T2, C-C chemokine receptor type 4. As to the kind of experiment: Antagonist activity at human CCR4 expressed in CEMS529 cells assessed as effect on calcium mobilization. It is filed as functional, cell-based.
Data set [8] can be described thus: Toxicity in human immortalized hepatocytes. It is filed as cell-based, Hepatocyte.
For data set [9], the target named is CYP450 (isoform not stated) (Homo sapiens, UniProt P04798+P05177+P05181+P08684+P10632+P10635+P11509+P11712+P13584+P20813+P20815+P20853+P24462+P24903+P33260+P33261+P51589+P78329+P98187+Q02928+Q08477+Q16678+Q16696+Q5TCH4+Q6VVX0+Q7Z449+Q8TAV3+Q96SQ9+Q9HB55). As to the kind of experiment: Inhibition of CYP450. It is filed as ADME.

Consider `O=C([C@@H]1CCCCN1)N1CCN(c2nc(NCc3ccc(Cl)cc3Cl)c3cccnc3n2)CC1`, for which, in data set [1], the 50% effect level (ED50) was put at a dose of 10 mg/kg. Moreover, in [2], the result was Active. In [3], this molecule registered a Stability of 0.003 nmol/mg/min.
`CCN(CC)CCCC(C)Nc1nc(NCc2ccc(Cl)cc2Cl)c2c(ncn2CC)n1` (configuration not stated) yielded an IC50 in [4] of 1100 nM.
Consider `CCN(CC)CCCC(C)Nc1ncc2c(ncn2Cc2ccc(Cl)cc2Cl)n1` (configuration not stated), for which, in [4], the IC50 worked out at 830 nM.
On the same count and under the same terms, the value for `CCN(CC)CCCC(C)Nc1nc(NC)nc(NCc2ccc(Cl)cc2Cl)n1` (configuration not stated) was 3600 nM.
The same measure, in the same setting: the value for `CCN(CC)CCCC(C)Nc1nc(NCc2ccc(Cl)cc2Cl)nc2ccccc12` (configuration not stated) was 1910 nM; that for `O=C([C@@H]1CCCN1)N1CCN(c2nc(NCc3ccc(Cl)cc3Cl)c3cccnc3n2)CC1` was 80 nM.
For the molecule `C[C@@H]1C[C@H]2[C@@H]3CCC4=CC(=O)C=C[C@]4(C)[C@@]3(F)[C@@H](O)C[C@]2(C)[C@@]1(O)C(=O)CO`, the result in data set [5] was Active.
Consider `CCN(CC)C(C)CCCNc1nccc(NCc2ccc(Cl)cc2Cl)n1.N` (configuration not stated), for which the IC50 is 280 nM in data set [4], 800 nM in [7], above 40000 nM in data set [8] and above 1000 nM in data set [9]. In data set [6], the Activity result is given as “Non-toxic”. The same molecule had a Stability in data set [3] of 0.1 nmol/mg/min.
The molecule `CCN(CC)CCCC(C)Nc1nc(NCc2ccc(Cl)cc2Cl)nc2ncn(CC)c12` (configuration not stated) returned an IC50 in data set [4] of 2600 nM.
Still for that read-out and setting: the result for `CCN(CC)CCCC(C)Nc1ccc2cnn(Cc3ccc(Cl)cc3Cl)c2n1` (configuration not stated) reads 280 nM; that for `CCN(CC)CCCC(C)Nc1nc(NCc2ccc(Cl)cc2Cl)c2ccccc2n1` (configuration not stated), 500 nM; that for `CCN(CC)CCCC(C)Nc1ncc2ncn(Cc3ccc(Cl)cc3Cl)c2n1` (configuration not stated), 820 nM.
The same measure, in the same setting: the result for `CCN(CC)CCCC(C)Nc1nc(NCc2ccc(Cl)cc2Cl)c2[nH]cnc2n1` (configuration not stated) reads 4900 nM; that for `CCN(CC)CCCC(C)Nc1nc(NCc2ccc(Cl)cc2Cl)c2cccnc2n1` (configuration not stated), 140 nM.
Still for that read-out and setting: the value for `CCN(CC)CCCC(C)Nc1nc(NCc2ccc(Cl)cc2Cl)nc2nc[nH]c12` (configuration not stated) was 2100 nM.
